Data reported in PubChem BioAssay AID2445 (The Scripps Research Institute Molecular Screening Center, 2010).
In all, about 320,000 compounds went through this assay and about 200 (0.062%) were called active. What follows is part of a selection rich in actives, with near analogues and random picks from the rest. Values without a mark were called inactive.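 The calls were made as follows: active = activation above that plate's cutoff, the mean activation of tested compounds plus 3 SD (cut at about 6.6% in these data, passing the limit was not always enough); inactive = the rest.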

Target: Oxytocin receptor (Homo sapiens) (UniProt P30559)
Sequence (P30559 whole entry, looked up): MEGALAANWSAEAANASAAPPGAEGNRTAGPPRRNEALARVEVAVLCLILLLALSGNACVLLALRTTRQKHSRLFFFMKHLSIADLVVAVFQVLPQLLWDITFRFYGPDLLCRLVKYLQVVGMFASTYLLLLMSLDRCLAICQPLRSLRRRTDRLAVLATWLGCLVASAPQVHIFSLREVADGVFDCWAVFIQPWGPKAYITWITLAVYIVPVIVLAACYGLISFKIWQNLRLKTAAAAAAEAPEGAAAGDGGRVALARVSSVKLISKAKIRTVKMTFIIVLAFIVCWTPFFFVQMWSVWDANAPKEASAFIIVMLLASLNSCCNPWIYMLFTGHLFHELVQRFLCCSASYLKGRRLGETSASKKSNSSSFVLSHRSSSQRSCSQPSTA
Test: enhancers of oxytocin-evoked OXTR calcium signal – fluorescence, CHO-OTR cells, Fluo-8 calcium, primary screen (AID 2445);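 also: 100% uses oxytocin at 75 nM as the full agonist control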
Conditions: Fluo-8 calcium fluorescence, potentiator mode, at 3 µM, active compounds read high, 0% = oxytocin EC15, 100% = EC100
Procedure, shortened: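 Measured by – Fluo-8 calcium dye fluorescence · Test system – human OTR in CHO cells · Dosing – one concentration, 3.0 µM compound · Controls – EC15 oxytocin alone as 0%, 75 nM oxytocin as 100% · Evaluation – normalized max/min fluorescence ratio, % activation · Timing – 6 min pre-incubation, 100 s read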

| SMILES | activation |
| --- | --- |
| CCCCCCSc1ccc(-c2nc3ccc(Cl)cn3c2NCc2ccccc2)cc1 | -4.96% |
| CCC(=O)N1CCN=C1SCc1ccc(F)cc1 | -4.47% |
| CCO[C@H]1OC(C(=O)Nc2ccccc2)=C[C@@H](C2CC2)[C@@H]1CCCO | -3.89% |
| C=CCOC(=O)C1=C[C@@H](c2ccc3c(c2)OCO3)C[C@@H](OCCCCO)O1 | -0.78% |
| Cn1c(N)c(C(=O)COC(=O)c2ccccc2NCc2ccco2)c(=O)n(C)c1=O | -14.4% |
| O=C(Nc1ccccc1C(=O)N1CCOCC1)c1ccc(Cl)cc1 | -4.35% |
| CCc1ccnc(NS(=O)(=O)c2ccc3c(c2)OCCO3)c1 | -3.79% |
| O=C(COC(=O)Cn1cnc2ccccc21)Nc1cccc2c1C(=O)c1ccccc1C2=O | -2.58% |
| COc1ccc(Cl)cc1NC(=O)CN(C)C(=O)CCCc1c[nH]c2ccccc12 | -8.97% |
| Cc1ccc(N/N=C2\COC(C)(C)CC2=O)cc1 | -4.26% |
| CCCCNc1c(-c2cccc(Sc3ccc(OC)cc3)c2)nc2ccccn12 | -2.7% |
| CCC(C)[C@H](NC(=O)N1c2ccccc2NC(=O)[C@@H]1C(C)C)C(=O)N[C@@H](Cc1ccccc1)C(=O)O (some centres not stated) | -4.93% |
| Cc1c(C)c2c(OCC(=O)N[C@@H](C(=O)O)c3ccccc3)cc3c(c2oc1=O)CCC(C)(C)O3 | 0.86% |
| CC(C)N1C(=S)SC(C)(C)C1n1oc(=O)n(-c2ccc(Cl)c(Cl)c2)c1=O (configuration not stated) | -15.1% |
| Cc1nc(NCc2ccccc2)c(C(N)=O)c2c1COC(C)(C)C2 | -7.89% |
| O=C(NCCCN1CCCCC1)C1CCCN(c2ncnc3c2nc2n3CCCCC2)C1 (configuration not stated) | -5.62% |
| O=C(CNC(=O)c1ccc2ccccc2c1)Nc1ncccc1O | 1.14% |
| COc1cc(/C=C2\SC(=O)NC2=O)ccc1OCc1ccc(Cl)nc1 | -15.2% |
| CCOC(=O)C1=C(N)N2C(=O)C(C)SC2=C(C(=O)OCC)C1c1cc(OC)c(OC)c(OC)c1 (configuration not stated) | 3.06% |
| C=CCN(N=Nc1cccc([N+](=O)[O-])c1)c1cccc([N+](=O)[O-])c1 | -14.2% |
| CCCc1cc(=O)oc2cc(OCC(=O)Nc3ccc(CN4CCOCC4)cc3)c(Cl)cc12 | 2.03% |
| CC1(C)CC(=O)CC2(C1)NCC(c1ccccc1Cl)c1c2[nH]c2ccccc12 (configuration not stated) | -23.6% |

| SMILES | activation |
| --- | --- |
| CS(=O)(=O)N(Cc1nc2sc3c(c2c(=O)[nH]1)CCCC3)C1CCCCC1 | -9.15% |
| COc1cccc(-n2c(=O)c3c(C)c(C(=O)N(C)C)sc3n(CC(=O)NCCc3ccc(OC)c(OC)c3)c2=O)c1 | -15.7% |
| C[C@H](NC(=O)c1nc[nH]c1C(=O)N[C@@H](C)C(=O)OC(C)(C)C)C(=O)OC(C)(C)C | -3.66% |
| O=C(NCc1ccccc1)C1CCN(C(=O)Cc2ccccc2)CC1 | -0.95% |
| Cc1cc(C)cc(NC(=O)CSc2ccccc2)c1 | 12.9% (active) |
| Cc1cccn2c(=O)nc(SCC(=O)NCc3ccccc3Cl)nc12 | -9.43% |
| CC1CCCC(NC(=O)CSc2nccn2C)C1C (configuration not stated) | -21.1% |
| CCCCCCCCCCCCN1[C@@H](CC(C)=O)c2cc(F)cc(F)c2S1(=O)=O | 9.85% |
| CCS(=O)(=O)n1nc(-c2ccccc2)nc1SCc1ccccc1 | 0.8% |
| COc1cc(OC)c(C(=O)OC(C)C(=O)Nc2cc(C(F)(F)F)ccc2Cl)cc1OC (configuration not stated) | -8.37% |
| O=C(O)CCCCOn1ccnc1 | 3.24% |
| O=C(Nc1nc(-c2ccco2)c(-c2ccco2)s1)c1ccco1 | -4.21% |
| C/C(=N\NC(=O)c1ccc(C)cc1)C1C(=O)c2ccccc2C1=O | -16.2% |
| CC(C)Cn1c(CN(Cc2ccccc2)Cc2ccccc2)nc2c1c(=O)n(C)c(=O)n2C | -4.31% |
| Cc1ccc(OCC(O)CN2CCN(CC(O)COc3ccc(C)cc3Cl)CC2)c(Cl)c1 (configuration not stated) | 12.6% (active) |
| CCCC(NC(=O)c1ccccc1)c1nc2ccccc2n1Cc1ccc(C(=O)OC)o1 (configuration not stated) | 4.77% |
| O=C(NC(=S)Nc1ccccc1N1CCCCC1)c1ccc(F)cc1 | 25.2% (active) |
| Cc1ccc(CNC(=O)CCN2C(=O)[C@@H]3Cc4ccccc4CN3C2=O)cc1 | -7.86% |
| NC1=NN(c2cccc(C(=O)O)c2)C(=O)C1 | -3.83% |
| COc1ccccc1C(=O)NC(=S)Nc1ccccc1N1CCCCC1 | -5.57% |
| Cc1ccc(CNC(=O)C2CCCN2S(=O)(=O)c2ccc3c(c2)C(C)(C)C(=O)N3C)cc1 (configuration not stated) | -1.94% |
| Cc1cccc2c1-c1sc(C(=O)NCCCN3CCc4ccccc4C3)cc1CO2 | -6.4% |

| SMILES | activation |
| --- | --- |
| Cc1ccc(S(=O)(=O)N(C)c2ccc(OCC(=O)OCc3ccc(C#N)cc3)cc2)cc1 | -6.02% |
| Cc1cccc(NC(=O)Cn2c(=O)n(Cc3ccccc3)c(=O)c3c(C)c(C)sc32)c1 | -5.82% |
| O=C(CN(Cc1ccccc1)C(=O)CCC(=O)Nc1ccccn1)NCCc1ccccc1 | -8.23% |
| OC(c1ccc(Cl)cc1)C(CN1CCOCC1)c1ccccc1 (configuration not stated) | -9.47% |
| CC(C)(CNC(=O)CNC(=O)C1CCCCC1)N1CCOCC1 | -6.61% |
| Cc1ccc(-n2ncc3c2CC(C)(C)CC3NC(=O)CCc2cnn(C)c2)cc1 (configuration not stated) | -3.78% |
| Nc1cc(OC(=O)c2ccccc2Br)nn1S(=O)(=O)c1ccccc1 | -18.3% |
| NS(=O)(=O)c1cc(C(=O)OCC(=O)NNC(=O)c2ccccc2)ccc1Cl | -5.64% |
| Cc1ccsc1CNn1cnnc1SCc1ccccc1F | -4.45% |
| CCc1cc2c(SCC(=O)Nc3ncc(Cl)c(C)c3Cl)ncnc2s1 | -3.54% |
| CC(Oc1ccc(F)cc1)C(=O)Nc1ccccc1C(=O)NC1CC1 (configuration not stated) | 2.5% |
| COc1cccc(NC(=O)CSc2nnc(Cc3ccc(OC)c(OC)c3)o2)c1 | -7.75% |
| CS(=O)(=O)Nc1ccccc1C(=O)OCC(=O)NC1CC1 | -5.14% |
| Cc1ccc(N2C(=O)C3C(c4ccccc4)(C2=O)C3(c2ccccc2)c2ccccc2)cc1 (configuration not stated) | -5.54% |
| Cc1noc(/C=C/c2ccco2)c1S(=O)(=O)N1CCC(C(=O)Nc2ccc(Cl)cn2)CC1 | -2.32% |
| O=C(NCc1ccc(Cl)cc1)C(=O)NCC1CCCN1S(=O)(=O)c1cccs1 (configuration not stated) | -5.47% |
| OC(COc1ccc(F)cc1Cl)CN1CCc2ccccc2C1 (configuration not stated) | -6.27% |
| Cc1ccc(Cl)cc1NC(=O)CN1CCN(S(=O)(=O)N2CCOCC2)CC1 | -9.03% |
| C=CCNC(=O)COC(=O)CNC(=O)c1cc(Cl)cc([N+](=O)[O-])c1 | 6.81% |
| CCCCn1c(N)c(N(CC(C)C)C(=O)CSc2ccc([N+](=O)[O-])cc2)c(=O)[nH]c1=O | 1.02% |
| Cc1nc(-c2ccc(F)cc2)c(CC(=O)N2CCN(S(=O)(=O)c3ccc(F)cc3)CC2)s1 | -7.74% |
| CC(C)CN(C(=O)CSc1ncnc2sccc12)C1CCS(=O)(=O)C1 (configuration not stated) | -5.65% |

| SMILES | activation |
| --- | --- |
| Cc1cc(C)cc(N(CCC#N)C(=O)CN2C(=O)NC3(CCCC3)C2=O)c1 | -5.16% |
| O=S(=O)(NCCOc1cccc2cccnc12)c1ccc(F)cc1 | -8.04% |
| CN1CCN(c2ccc(CNS(=O)(=O)c3cccc(F)c3)cc2)CC1 | -0.68% |
| CCN(CC(=O)NCc1cccs1)C(=O)c1cccc(S(=O)(=O)Nc2ccccc2OC)c1 | -5.42% |
| c1ccc2c(-c3nn4nnnc4c4ccccc34)cccc2c1 | -11% |
| Cc1cccc(N=C2SC(C)CN2C(=O)CN2C(=O)NC3(CCCC3)C2=O)c1 (configuration not stated) | -10% |
| COc1ccc(-c2nc3cnccn3c2NC2CCCCC2)cc1-c1cccc(Cl)c1 | -2.33% |
| C=CCNC(=O)c1ccc2c3n(nc2c1)-c1ccc(C)cc1CO3 | -15.6% |
| CC(C)=CCc1c(O)c(CC=C(C)C)c2occ(-c3ccc(O)cc3)c(=O)c2c1O | -5.45% |
| CCOC(=O)C1=C(C)OC(N)=C(C#N)C1c1cncc(-c2ccc(F)cc2)c1 (configuration not stated) | -4.76% |
| CCCCNc1c(-c2ccc(OC)c(Sc3ccc(OC)cc3)c2)nc2ccc(Cl)cn12 | 13.1% (active) |
| O=C1CC(c2c(F)cccc2Cl)C(n2cncn2)C(O)=C1C1NCCc2ccccc21 (configuration not stated) | 2.91% |
| COCCN(C(=S)Nc1cccc(Cl)c1C)C(C)c1ccco1 (configuration not stated) | 2.23% |
| O=C(COC(=O)c1cc(=O)[nH]c2ccccc12)Nc1nc(-c2cccc(Br)c2)cs1 | 2.69% |
| O=C(O)c1ccc2c(=O)n3c(nc2c1)/C(=C/c1ccc(OC(F)F)cc1OC(F)F)CC3 | 1.58% |
| CCOC(=O)c1ccccc1NC(=O)c1c(N)n(C)c(=O)[nH]c1=O | -5.38% |
| Cc1cccc(N2CCN(C(=O)CN(C)S(=O)(=O)c3ccc4c(c3)CCC(=O)N4)CC2)c1C | -9.67% |
| CSc1nnnn1-c1c(C)cc(C)cc1C | -1.91% |
| O=C(NCCc1ccccn1)c1cc(C(=O)C2CCCCC2)c[nH]1 | -8.37% |
| Cc1ccccc1CCN(CC(=O)NC1CCCCC1)C(=O)c1csnn1 | -12.1% |
| COc1cc(S(=O)(=O)N2CCN(C(=O)C3CC3)CC2)ccc1NC(C)=O | 5.54% |
